# Screening data: PubChem, The Scripps Research Institute Molecular Screening Center
# PLC-gamma1 inh: inhibitors of human phospholipase C gamma1; P19174; purified PLC-gamma1, fluorogenic substrate, fluorescence; inhibition, % at 12.2 µM; hit rate 0.84% among 370,000; in the data active means inhibition above about 9.5%
# PLCb3 inh: blocks human PLC-beta3 enzyme activity. inhibition, % at 12.2 µM. Purified PLC-beta3, fluorogenic substrate, fluorescence. hit rate 0.18% among 370,000. AID 720704. Q01970; in the data active means inhibition above about 11%
# Tb MetRS inh: Trypanosoma brucei MetRS inhibition | purified T. brucei MetRS, ATP depletion, Kinase-Glo luminescence | inhibition, % at 11.9 µM | hit rate 0.4% among 360,000 | AID 624268;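 active means inhibition above a per-plate cutoff of the control wells' mean inhibition plus 3 SD, cut at about 5.5% in these data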
#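 System: purified T. brucei MetRS enzyme / Detection: Kinase-Glo luciferase luminescence reporting remaining unconsumed ATP / Medium: HEPES buffer with MgCl2, KCl, DTT, spermine, BSA, pyrophosphatase / Replication: singlicate, one well per compound / Evaluation: percent inhibition relative to median high and low control wells / Schedule: 2 h aminoacylation at 25 °C after 15 min preincubation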
# DAGLB inh: blocks human DAGLB lipase activity. inhibition, % at 5.17 µM. hit rate 0.059% among 340,000. HEK293T DAGLB membrane lysate, EnzChek fluorogenic substrate; in the data active means inhibition above about 34%
# sPLA2-III inh: Inhibits HGIII-sPLA2 liposome hydrolysis, primary screen; Q9NZ20; inhibition, % at 12.2 µM; QFRET BODIPY PC-A2 liposome hydrolysis, fluorescence; AID 743126; hit rate 0.56% among 370,000;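 active means inhibition above mean plus 3 SD of compounds lying within the high and low control bounds, cut at about 19% in these data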
# sPLA2 confirm: human GIII-sPLA2 inhibition, confirmation. shares compounds with sPLA2-III inh. recombinant hGIII-sPLA2, BODIPY PC-A2 QFRET fluorescence. inhibition, % at 12.2 µM. hit rate 34% among 2,000;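 active means mean inhibition across triplicates above the hit cutoff set in the earlier primary screen, cut at about 19% in these data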
# 535nm interf: 535nm fluorescence interference, HGIII-sPLA2 counter-screen | shares compounds with sPLA2-III inh | BODIPY FL product fluorescence interference, QFRET | inhibition, % at 12.2 µM | hit rate 8.5% among 2,000;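 active means average inhibition above the solvent-only control mean plus 3 SD, cut at about 6% in these data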
# Hits are given with their value; i = inactive; nt = not tested or not shown; ! = not confirmed by another sample. A selection: hits, their analogues and other compounds. The true share with any hit is near 1.9%.
SMILES,PLC-gamma1 inh,PLCb3 inh,Tb MetRS inh,DAGLB inh,sPLA2-III inh,sPLA2 confirm,535nm interf
Cc1cccc(N=Nc2ccc(N(C)C)cc2)c1,i,i,i,i,19.5,27.3,i
COc1cccc(-c2ccc3c(c2)C2c4cnnn4-c4ccccc4C(=O)N2CC3)c1 (stereo unspecified),i,i,nt,nt,i,nt,nt
CN1C2CCC1C(C(=O)Oc1ccccc1)C(c1ccc(Cl)cc1)C2 (stereo unspecified),i,i,nt,nt,i,nt,nt
COC(=O)C1CC(OC(C)=O)C(=O)[C@H]2C1(C)CC[C@H]1C(=O)OC(c3ccoc3)CC12C (stereo partly specified),i,i,nt,nt,i,nt,nt
CC(NC(=O)OCc1ccccc1)P(=O)(Oc1ccccc1)Oc1ccccc1 (stereo unspecified),i,i,nt,nt,i,nt,nt
COc1ccccc1Sc1ccccc1CC(C)N (stereo unspecified),i,i,i,i,i,nt,nt
CCCCn1c(=O)c(C(=O)Nc2ncccc2C)c(O)c2ccccc21,i,i,i,i,20,i,i
